Usually IC50 stands for the concentration at which inhibition is half-maximal.

The record followed here is ChEMBL document CHEMBL5338733, “Heterobifunctional Ligase Recruiters Enable pan-Degradation of Inhibitor of Apoptosis Proteins” (J Med Chem, 2023).

Experiment [1] addresses von Hippel-Lindau disease tumor suppressor (Homo sapiens) (UniProt P40337). The experiment in a line: Induction of VHL30 degradation in human MM1.S cells assessed as remaining protein level at 0.1 uM incubated for 16 hrs by western blot analysis. The experiment is classed as cell-based. A digest of the protocol:
(§1)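 MM.1S cells treated 16 h at the stated concentration. Lysed, run on SDS-PAGE and transferred to PVDF. Probed with primary antibodies overnight at 4 °C, then HRP secondaries, with ECL detection. Band densitometry normalized to loading control and to DMSO-treated cells. Averages of at least three independent experiments.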
Background: In western blotting, separated proteins are transferred to a membrane and probed.

The target in experiment [2] is Baculoviral IAP repeat-containing protein 2 (Homo sapiens) (UniProt Q13490). The experiment in a line: Induction of cIAP1 degradation in human MM1.S cells assessed as remaining protein level at 0.1 uM incubated for 16 hrs by western blot analysis. The experiment is classed as cell-based. A digest of the protocol:
(§2)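 Lysed, run on SDS-PAGE and transferred to PVDF. Probed with primary antibodies overnight at 4 °C, then HRP secondaries, with ECL detection. Band densitometry normalized to loading control and to DMSO-treated cells. Averages of at least three independent experiments.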

In experiment [3] the target is Baculoviral IAP repeat-containing protein 3 (Homo sapiens) (UniProt Q13489). The experiment in a line: Induction of cIAP2 degradation in human MM1.S cells assessed as remaining protein level at 0.1 uM incubated for 16 hrs by western blot analysis. In kind it is cell-based. A digest of the protocol: as §2
For experiment [4], the target named is Baculoviral IAP repeat-containing protein 2 (Homo sapiens) (UniProt Q13490). In words: Induction of cIAP1 degradation in human MM1.S cells at 1 uM incubated for 16 hrs by western blot analysis. The experiment is classed as cell-based. A digest of the protocol: as §1
In experiment [5] the target is Baculoviral IAP repeat-containing protein 3 (Homo sapiens) (UniProt Q13489). The experiment in a line: Induction of cIAP2 degradation in human MM1.S cells at 1 uM incubated for 16 hrs by western blot analysis. The experiment is classed as cell-based. A digest of the protocol:
as §1

In experiment [6] the target is E3 ubiquitin-protein ligase XIAP (Homo sapiens) (UniProt P98170). In words: Induction of XIAP degradation in human MM1.S cells at 1 uM incubated for 16 hrs by western blot analysis. The experiment is classed as cell-based. The essentials: as §1
Experiment [7] has as its target von Hippel-Lindau disease tumor suppressor (Homo sapiens) (UniProt P40337). In words: Induction of VHL30 degradation in human MM1.S cells at 1 uM incubated for 16 hrs by western blot analysis. The experiment is classed as cell-based. The essentials: as §1
The target is the same in experiment [8]. The experiment in a line: Induction of VHL19 degradation in human MM1.S cells at 1 uM incubated for 16 hrs by western blot analysis. In kind it is cell-based. A digest of the protocol: as §1
Another experiment has as its system RPMI-8226. In words: Cytotoxicity against human RPMI-8226 cells assessed as reduction in cell viability measured after 96 hrs in presence of TNF-alpha by CellTiter-Glo luminescent assay. The experiment is classed as functional, cell-based. As to conditions: RPMI-8226, 96 h. A digest of the protocol: (§3)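 Cells kept in RPMI-1640 with 10% FBS, 1% penicillin/streptomycin and 1% L-glutamine at 37 °C, 5% CO2. Seeded with compounds and incubated 96 h at 37 °C with TNF-α at 1 ng/mL. Viability read by CellTiter-Glo luminescence and normalized to DMSO-treated control. Mean ± SD of biological triplicates.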

The next experiment deals with JJN-3. In words: Cytotoxicity against human JJN-3 cells assessed as reduction in cell viability measured after 96 hrs in presence of TNF-alpha by CellTiter-Glo luminescent assay. The experiment is classed as functional, cell-based. As to conditions: JJN-3, 96 h. The essentials:
as §3

In the next experiment the test system is NCI-H929. The experiment in a line: Cytotoxicity against human NCI-H929 cells assessed as reduction in cell viability measured after 96 hrs in presence of TNF-alpha by CellTiter-Glo luminescent assay. The experiment is classed as functional, cell-based. As to conditions: NCI-H929, 96 h. A digest of the protocol:
(§4)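 Cells seeded with compound at indicated concentrations ± TNF-α 1 ng/mL, incubated 96 h at 37 °C; viability by CellTiter-Glo luminescence, normalized to DMSO control; mean ± SD of biological triplicates. NCI-H929 cultured in RPMI-1640/10% FBS with 2-mercaptoethanol and sodium pyruvate; other lines in RPMI-1640/10% FBS, 37 °C, 5% CO2.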
Background: Cellular ATP, detected with luciferase, serves as a proxy for viable cell number.

The subject of the next experiment is HEL. In words: Cytotoxicity against human HEL cells assessed as reduction in cell viability measured after 96 hrs in presence of TNF-alpha by CellTiter-Glo luminescent assay. The experiment is classed as functional, cell-based. A digest of the protocol:
as §3

The next experiment relates to K562. In words: Cytotoxicity against human K562 cells assessed as reduction in cell viability measured after 96 hrs in presence of TNF-alpha by CellTiter-Glo luminescent assay. Particulars: K562, 96 h. The experiment is classed as functional, cell-based. A digest of the protocol:
as §3

The test system of the next experiment is MOLM-13. The experiment in a line: Cytotoxicity against human MOLM-13 cells assessed as reduction in cell viability measured after 96 hrs in presence of TNF-alpha by CellTiter-Glo luminescent assay. In kind it is functional, cell-based. As to conditions: MOLM-13, 96 h. The essentials:
as §3

For a further experiment, the system named is SUD4. In words: Cytotoxicity against human SU-DHL-4 cells assessed as reduction in cell viability measured after 96 hrs in presence of TNF-alpha by CellTiter-Glo luminescent assay. Particulars: SU-DHL-4, 96 h. The experiment is classed as functional, cell-based. A digest of the protocol: as §3
The test system of another experiment is DB. In words: Cytotoxicity against human DB cells assessed as reduction in cell viability measured after 96 hrs in presence of TNF-alpha by CellTiter-Glo luminescent assay. In kind it is functional, cell-based. A digest of the protocol: as §3
The test system of a further experiment is SU-DHL-6. In words: Cytotoxicity against human SU-DHL-6 cells assessed as reduction in cell viability measured after 96 hrs in presence of TNF-alpha by CellTiter-Glo luminescent assay. The experiment is classed as functional, cell-based. As to conditions: SU-DHL-6, 96 h. A digest of the protocol:
as §4

Each structure is given as a SMILES string. The source made the active and inactive calls. The calls are words filed in the database; no cut-off is given here.

von Hippel-Lindau disease tumor suppressor (Homo sapiens), sequence (P40337 whole entry, looked up): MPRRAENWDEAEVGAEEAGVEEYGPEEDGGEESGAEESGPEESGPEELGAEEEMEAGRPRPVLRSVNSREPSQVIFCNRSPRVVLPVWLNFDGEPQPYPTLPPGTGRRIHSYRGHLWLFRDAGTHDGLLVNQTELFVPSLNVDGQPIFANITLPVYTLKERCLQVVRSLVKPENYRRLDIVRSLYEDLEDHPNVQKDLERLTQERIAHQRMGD
Baculoviral IAP repeat-containing protein 2 (Homo sapiens), sequence (Q13490 whole entry): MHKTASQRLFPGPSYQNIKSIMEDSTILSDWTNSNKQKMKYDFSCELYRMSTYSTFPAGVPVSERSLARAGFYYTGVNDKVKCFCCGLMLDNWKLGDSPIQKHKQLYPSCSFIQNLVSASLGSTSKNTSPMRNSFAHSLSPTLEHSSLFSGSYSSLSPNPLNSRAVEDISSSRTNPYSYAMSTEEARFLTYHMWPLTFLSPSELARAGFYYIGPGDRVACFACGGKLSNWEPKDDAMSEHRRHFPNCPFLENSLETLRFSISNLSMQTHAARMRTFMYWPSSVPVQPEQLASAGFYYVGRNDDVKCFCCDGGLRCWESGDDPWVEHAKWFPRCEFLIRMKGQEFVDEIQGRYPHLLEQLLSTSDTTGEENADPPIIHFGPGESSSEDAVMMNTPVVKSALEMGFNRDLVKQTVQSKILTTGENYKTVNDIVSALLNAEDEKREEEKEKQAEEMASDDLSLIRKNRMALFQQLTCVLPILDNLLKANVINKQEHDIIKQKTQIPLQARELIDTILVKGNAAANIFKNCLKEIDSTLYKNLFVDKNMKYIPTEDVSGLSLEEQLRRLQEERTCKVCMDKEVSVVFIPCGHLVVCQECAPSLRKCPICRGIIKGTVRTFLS
Baculoviral IAP repeat-containing protein 3 (Homo sapiens), sequence (Q13489 whole entry): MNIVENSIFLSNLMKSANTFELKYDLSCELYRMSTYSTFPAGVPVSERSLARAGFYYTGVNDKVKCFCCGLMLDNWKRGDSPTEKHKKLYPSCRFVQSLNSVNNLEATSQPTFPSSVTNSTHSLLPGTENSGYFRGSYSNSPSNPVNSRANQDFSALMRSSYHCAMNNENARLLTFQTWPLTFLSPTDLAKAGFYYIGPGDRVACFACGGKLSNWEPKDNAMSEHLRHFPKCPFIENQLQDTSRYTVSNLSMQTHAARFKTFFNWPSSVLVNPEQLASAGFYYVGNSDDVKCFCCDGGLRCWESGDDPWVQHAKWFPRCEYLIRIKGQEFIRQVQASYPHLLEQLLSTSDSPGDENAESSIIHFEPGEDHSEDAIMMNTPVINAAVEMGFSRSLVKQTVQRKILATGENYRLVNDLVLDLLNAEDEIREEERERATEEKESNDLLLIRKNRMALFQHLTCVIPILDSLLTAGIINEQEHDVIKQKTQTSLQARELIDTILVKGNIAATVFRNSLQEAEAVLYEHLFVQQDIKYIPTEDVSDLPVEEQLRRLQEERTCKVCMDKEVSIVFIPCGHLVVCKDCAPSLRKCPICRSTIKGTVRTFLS
E3 ubiquitin-protein ligase XIAP (Homo sapiens), sequence (P98170 whole entry): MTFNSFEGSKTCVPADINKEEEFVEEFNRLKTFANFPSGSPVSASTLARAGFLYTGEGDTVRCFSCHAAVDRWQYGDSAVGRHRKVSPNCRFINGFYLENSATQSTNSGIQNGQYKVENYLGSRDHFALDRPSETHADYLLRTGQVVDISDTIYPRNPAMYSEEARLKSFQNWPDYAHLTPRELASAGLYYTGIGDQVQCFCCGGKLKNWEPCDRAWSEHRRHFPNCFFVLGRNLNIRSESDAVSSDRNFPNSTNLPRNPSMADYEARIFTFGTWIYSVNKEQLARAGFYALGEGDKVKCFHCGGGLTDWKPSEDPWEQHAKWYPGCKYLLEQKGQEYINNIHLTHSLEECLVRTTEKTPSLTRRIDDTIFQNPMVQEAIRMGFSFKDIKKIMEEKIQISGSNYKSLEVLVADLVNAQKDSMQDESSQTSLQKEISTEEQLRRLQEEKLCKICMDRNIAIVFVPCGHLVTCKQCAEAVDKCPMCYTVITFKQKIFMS

For `Cc1ncsc1-c1ccc(CNC(=O)[C@@H]2C[C@@H](O)CN2C(=O)[C@@H](NC(=O)C2(C#N)CC2)C(C)(C)C)cc1`, the Activity in experiment [1] came out at 95%; in experiment [2], 95%; in experiment [3], 81%. Moreover, the result in experiment [4], in [5], in experiment [6], in experiment [7] and in [8] was inactive. Further, the IC50 with RPMI-8226, in the experiment on JJN-3, with NCI-H929, in the experiment on HEL, with K562 and in the experiment on MOLM-13 was more than 10 µM in each case. For the same compound, the half-maximal inhibitory concentration (IC50) in the experiment with SUD4, in the experiment with DB and with SU-DHL-6 was more than 10 µM each time.
